According to ChEMBL document CHEMBL4190245, “Caffeic Acid Phenethyl Ester from the Twigs of Cinnamomum cassia Inhibits Malignant Cell Transformation by Inducing c-Fos Degradation” (J Nat Prod, 2017):
Values belong to the molecule of their own block, whether it stands above or below them. The source made the active and inactive calls. The calls are words filed in the database; no cut-off is given here.

Tests used:
[1] = Cytotoxicity against mouse JB6 P+ cells up to 10 uM after 24 to 48 hrs by CellTiter96 AQueous one solution assay; assay type: cell-based
In short: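 JB6 P+ cells seeded, incubated overnight, then switched to 0.1% FBS MEM and compound added; viability read by MTS reagent at 24 and 48 h; triplicate samples, means ± standard deviation.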

[2] = organism: Mus musculus; test: Induction of proteasome-mediated c-fos degradation in EGF-stimulated mouse JB6 P+ cells assessed as reduction in c-fos protein level at 1 uM preincubated for 1 hr followed by EGF stimulation for 15 mins by Western blot method
In short: (§1)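 JB6 P+ cells were serum-starved 24 h, pretreated 1 h with compound (0.5 and 1 μM), then stimulated with EGF (10 ng/mL) and harvested after 15 min. Lysates (10−60 μg protein) were run on SDS-PAGE and immunoblotted for phospho or total proteins, with chemiluminescent detection.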

[3] = organism: Mus musculus; test: Inhibition of RSK phosphorylation at T359/S363 residue in EGF-stimulated mouse JB6 P+ cells at 0.5 to 1 uM preincubated for 1 hr followed by EGF stimulation and measured after 15 mins by Western blot method; in short: as §1
[4] = organism: Mus musculus; test: Induction of proteasome-mediated c-fos degradation in EGF-stimulated mouse JB6 P+ cells assessed as inhibition of c-fos phosphorylation at S32 residue at 0.5 to 1 uM preincubated for 1 hr followed by EGF stimulation and measured after 15 mins by Western blot method; in short: as §1
[5] = organism: Mus musculus; test: Induction of proteasome-mediated c-fos degradation in EGF-stimulated mouse JB6 P+ cells assessed as reduction in total c-fos protein level at 0.5 to 1 uM preincubated for 1 hr followed by EGF stimulation and measured after 15 mins by Western blot method; in short: as §1
[6] = biological target: Transcription factor Jun (Mus musculus) (UniProt P05627); test: Effect on phosphorylated c-jun in EGF-stimulated mouse JB6 P+ cells at 0.25 to 1 uM preincubated for 1 hr followed by EGF stimulation
Sequence of Transcription factor Jun (Mus musculus) (P05627 whole entry): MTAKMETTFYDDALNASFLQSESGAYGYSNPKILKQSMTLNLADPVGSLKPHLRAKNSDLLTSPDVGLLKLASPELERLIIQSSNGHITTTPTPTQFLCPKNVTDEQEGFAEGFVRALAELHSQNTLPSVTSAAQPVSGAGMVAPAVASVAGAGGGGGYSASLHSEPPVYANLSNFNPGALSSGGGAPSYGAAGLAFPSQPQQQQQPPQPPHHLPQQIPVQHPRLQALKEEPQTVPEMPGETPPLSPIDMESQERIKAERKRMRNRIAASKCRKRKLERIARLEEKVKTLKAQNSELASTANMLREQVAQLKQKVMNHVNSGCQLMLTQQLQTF
In short: (§2)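 The TransAM AP-1 family ELISA was run on cell extracts: wells coated with AP-1 binding oligonucleotide, probed with a c-Fos or p-c-Jun specific primary antibody, then an HRP secondary, and absorbance read at 450 nm; n = 3.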

[7] = organism: Mus musculus; test: Induction of proteasome-mediated c-fos degradation in EGF-stimulated mouse JB6 P+ cells assessed as reduction in c-fos protein level at 1 uM preincubated for 1 hr followed by EGF stimulation for 15 mins in presence of 10 uM proteasome inhibitor MG132 by Western blot method
In short: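 Cells serum-starved 24 h, pretreated with MG132 (10 μM) plus compound (0.5 and 1 μM), collected 15 min after EGF (10 ng/mL); lysates immunoblotted for c-Fos.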

[8] = organism: Mus musculus; test: Inhibition of TPA-induced mouse JB6 P+ cells transformation after 14 days by microscopy based soft agar assay; assay type: functional
In short: (§3)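 Soft agar: 8 × 10^3 cells/mL in 0.3% BME top agar with 10% FBS, compound and EGF or TPA, layered over 0.5% agar in BME with 10% FBS and the same additions; kept 1 to 2 weeks at 37 °C in 5% CO2, colonies counted by microscope; triplicate means ± SD.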

[9] = organism: Mus musculus; test: Inhibition of EGF-induced cell cycle progression in mouse epidermal JB6 P+ cells assessed as accumulation at G1 phase at 0.25 to 1 uM preincubated for 1 hr followed by EGF challenge measured after 24 hrs by propidium iodide staining-based FACS analysis; assay type: functional
In short: (§4)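 Seeded at 1.5 × 10^5 cells per 60 mm dish, starved 24 h in 0.1% FBS MEM, pretreated 1 h with compound, then EGF (10 ng/mL) for 24 h; cells fixed in cold 70% ethanol overnight, stained with RNase A and propidium iodide for 30 min at room temperature, analysed by flow cytometry; n = 3.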

[10] = organism: Mus musculus; test: Inhibition of EGF-induced c-fos mRNA expression in mouse JB6 P+ cells at 0.5 to 1 uM preincubated for 1 hr followed by EGF stimulation and measured after 15 mins by real-time PCR method; assay type: functional, cell-based
In short: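 Compound given 1 h before EGF (10 ng/mL); total RNA extracted 15 min later, reverse-transcribed and c-fos quantified by SYBR Green real-time PCR (95 °C 10 min, then 40 cycles of 95 °C 15 s and 59 °C 1 min); n = 3.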

[11] = organism: Mus musculus; test: Induction of proteasome-mediated c-fos degradation in EGF-stimulated mouse JB6 P+ cells assessed as reduction in c-fos activity at 0.25 to 1 uM preincubated for 1 hr followed by EGF stimulation; in short: as §2
[12] = organism: Mus musculus; test: Inhibition of CREB phosphorylation at S133 residue in EGF-stimulated mouse JB6 P+ cells at 0.5 to 1 uM preincubated for 1 hr followed by EGF stimulation and measured after 15 mins by Western blot method; in short: as §1
[13] = organism: Mus musculus; test: Inhibition of EGF-induced cell cycle progression in mouse epidermal JB6 P+ cells assessed as reduction in accumulation at G2/M phase at 0.25 to 1 uM preincubated for 1 hr followed by EGF challenge and measured after 24 hrs by propidium iodide staining-based FACS analysis; assay type: functional; in short: as §4
[14] = organism: Mus musculus; test: Inhibition of EGF-induced mouse JB6 P+ cells transformation after 12 days by microscopy based soft agar assay; assay type: functional; in short: as §3
[15] = organism: Mus musculus; test: Inhibition of ERK phosphorylation at T202/Y204 residue in EGF-stimulated mouse JB6 P+ cells at 0.5 to 1 uM preincubated for 1 hr followed by EGF stimulation and measured after 15 mins by Western blot method; in short: as §1
[16] = organism: Mus musculus; test: Inhibition of EGF-induced mouse JB6 P+ cells transformation at 0.25 to 2 uM after 12 days by microscopy based soft agar assay; assay type: functional; in short: as §3
[17] = organism: Mus musculus; test: Inhibition of EGF-induced cell cycle progression in mouse epidermal JB6 P+ cells assessed as accumulation at G1 phase at 0.5 to 1 uM preincubated for 1 hr followed by EGF challenge measured after 24 hrs by propidium iodide staining-based FACS analysis; assay type: functional; in short: as §4
[18] = organism: Mus musculus; test: Induction of proteasome-mediated c-fos degradation (unknown origin) expressed in TPA-stimulated mouse JB6 P+ cells co-expressing AP1-lucifearse assessed as inhibition of AP-1 activation preincubated for 1 hr followed by TPA stimulation for 4 hrs by luciferase reporter gene assay; assay type: cell-based
In short: (§5)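 JB6 P+ cells stably carrying an AP-1 luciferase reporter (kept in 5% FBS MEM with 200 μg/mL G418) were starved 24 h in 0.1% FBS MEM, given compound 1 h before EGF (10 ng/mL) or TPA (20 ng/mL), lysed in phosphate/Triton buffer pH 7.8 and read for firefly luciferase; n = 3.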

[19] = organism: Mus musculus; test: Inhibition of TPA-induced mouse JB6 P+ cells transformation at 0.25 to 2 uM after 14 days by microscopy based soft agar assay; assay type: functional; in short: as §3
[20] = organism: Mus musculus; test: Induction of proteasome-mediated c-fos degradation (unknown origin) expressed in EGF-stimulated mouse JB6 P+ cells co-expressing AP1-lucifearse assessed as inhibition of AP-1 activation preincubated for 1 hr followed by EGF stimulation for 4 hrs by luciferase reporter gene assay; assay type: cell-based; in short: as §5
[21] = organism: Mus musculus; test: Inhibition of EGF-induced cell cycle progression in mouse epidermal JB6 P+ cells assessed as reduction in accumulation at G2/M phase at 0.5 to 1 uM preincubated for 1 hr followed by EGF challenge and measured after 24 hrs by propidium iodide staining-based FACS analysis; assay type: functional; in short: as §4

Activity [2]: Active | inhibition [3]: inactive | Activity [4]: Active | Activity [5]: Active | Activity [6]: inactive | Activity [7]: inactive | Activity [11]: Active | inhibition [12]: inactive | inhibition [15]: inactive
Structure (SMILES): O=C(/C=C/c1ccc(O)c(O)c1)OCCc1ccccc1 [CAFFEIC ACID PHENETHYL ESTER]
Activity [1]: Non-Toxic | inhibition [8]: Dose-dependent effect | inhibition [9]: Active | inhibition [10]: inactive | inhibition [13]: Active | inhibition [14]: Dose-dependent effect

Activity [4]: inactive | Activity [5]: inactive
Structure (SMILES): O=C(O)/C=C/c1ccc(O)c(O)c1 [CAFFEIC ACID]
Activity [1]: Non-Toxic | inhibition [16]: inactive | inhibition [17]: inactive | Activity [18]: inactive | inhibition [19]: inactive | Activity [20]: inactive | inhibition [21]: inactive
